# Source: PubChem
# Most compounds without a hit are left out; they make up all but 3.3% or so of the library.
# Arrestin-AP2 inh: inhibitors of beta-arrestin/AP2 binding, primary screen, biochemical, GPCR trafficking, flow cytometry | beta-arrestin 1 C-terminal peptide binding to AP2 beta2-adaptin appendage (human) | FITC-arrestin peptide / GST-AP2 beads; AP2 beta2 appendage carries R879A mutation | inhibition, % at 10 µM | actives 0.31% (n = 340,000) | AID 504490, 2011;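 active means inhibition above a set limit, near 3 SD of compounds lacking own fluorescence, cut at about 54% in these data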;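 further: plate controls were DMSO wells for no effect and 5 µM unlabelled arrestin peptide for full effect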
#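 System: GST-AP2 R879A glutathione beads; medium: PBS, Tween 20 0.05%, BSA 0.1%; reagent: fluorescein-tagged arrestin peptide at 50 nM final; schedule: pre-incubation 12 min, peptide binding 1 h, room temperature; detection: flow cytometry, FL1 (488/535 nm); read-out: inhibition as reduced fluorescein signal on beads, percent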
# CendR NRP1 mod: modulators of CendR peptide binding to NRP-1, primary screen, biochemical, fluorescence polarization, uHTS; Neuropilin-1 (Homo sapiens), O14786; FAM-RPARPAR peptide binding to NRP-1; inhibition, % at 25 µM; actives 0.85% (n = 360,000);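 active means inhibition or corrected inhibition above about 18%, plus a signal ratio from 0.5 to 1.5, limit read from the data, passing the limit was not always enough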
# Lipid droplet: inhibitors of hepatocyte lipid droplet formation, primary screen, imaging, high-throughput imaging, BODIPY stain | AML12 mouse hepatocytes, oleate lipid droplets | inhibition, % at 6.5 µM | actives 0.4% (n = 240,000);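 active means lipid droplet intensity inhibited by at least 50%, with more than 500 cells counted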
#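 Material – AML12 mouse liver cells · Also added – oleate loading, 100 µM · Compound dosing – 6.5 µM single-point dosing · Times – overnight treatment with compound plus oleate · Measured by – fluorescence imaging, 20x objective, two fields per well · Read-out – percent inhibition of filter-corrected integrated lipid droplet intensity per well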
# HGIII-sPLA2 inh: human group III sPLA2 inhibitors, primary screen, biochemical, QFRET, BODIPY PC-A2 liposome substrate | inhibition, % at 12.2 µM | Group 3 secretory phospholipase A2 (Homo sapiens), Q9NZ20 | QFRET BODIPY PC-A2 liposome hydrolysis, fluorescence | actives 0.56% (n = 370,000);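 active means inhibition above mean plus 3 SD of compounds lying within the high and low control bounds, cut at about 19% in these data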;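 further: 0% = median of test compound wells and 100% = no enzyme DMSO wells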
# m5-HT2A agonist: mouse Htr2a agonists via beta-arrestin recruitment, primary screen, cell-based, luminescence. AID 624169, 2012. CHO-K1 mHTR2A beta-arrestin complementation; percent of 30 µM serotonin response. activation, % at 7.6 µM. actives 0.66% (n = 360,000). 5-hydroxytryptamine receptor 2A (Mus musculus), P35363;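 active means activation above a run cutoff, the mean activation of all tested compounds plus 3 SD, cut at about 14% in these data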;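 further: 0% = plate median of compound wells and 100% = 30 µM serotonin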
# PfM18AAP inh: PfM18AAP inhibitors, malaria aminopeptidase, primary screen, biochemical, QFRET, recombinant enzyme; inhibition, % at 7.35 µM; actives 1.2% (n = 290,000); H-Glu-NHMec fluorogenic cleavage; AID 1822, 2009;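 active means inhibition above the campaign mean inhibition over all tested compounds plus 3 SD, cut at about 28% in these data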;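 further: 0% = plate median of test compound wells and 100% = 2 mM ZnCl2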
# An asterisk follows results filed as active; . = no result given.
SMILES,Arrestin-AP2 inh,CendR NRP1 mod,Lipid droplet,HGIII-sPLA2 inh,m5-HT2A agonist,PfM18AAP inh
CCCNC(=O)C(Cc1ccccc1)NC(=O)c1ccc(C(C)(C)C)cc1 (stereo not drawn),22.4,26.5*,.,5.7,-1.5,.
C=CC[n+]1ccc(/C=C2\C=Cc3cc(C)ccc3N2CC)c2ccccc21,-14.9,12.8,-36.8,.,-3.9,2.9
O=C(CNC(=O)C12CC3CC(CC(C3)C1)C2)NC1=NCCS1,19.5,26.4*,-9.6,-7.1,0.5,6.8
CC(=O)Nc1ccc(Oc2cc(C#N)c(C#N)cc2N2CCOCC2)cc1,-9.1,41.4*,21.5,5.2,-4.5,-1.3
CC(N=Cc1cc([N+](=O)[O-])ccc1O)c1ccccc1 (stereo not drawn),5.0,10.0,10.0,3.3,-6.0,9.0
Cc1cccc(CNC(=O)Nc2nnc([C@H]3C[C@H](O)[C@@H](CO)O3)s2)c1,.,-8.3,.,5.3,3.7,.
CC1(Cc2ccc(F)c(Cl)c2)C(=O)Nc2c(Cl)cccc21 (stereo not drawn),.,25.2*,.,-4.9,6.7,.
O=C(NNC(=O)c1ccc(Cl)s1)c1csc(N2CCOCC2)n1,24.2,18.7,.,-12.2,13.3,.
CCN(C(=O)CCc1nnc2ccc(NCc3ccco3)nn12)c1ccccc1,0.3,-5.5,-9.1,-8.9,-2.8,29.0*
Cc1cc(C)nc(N/N=C/c2ccco2)n1,1.0,9.6,6.6,-0.8,2.4,21.5
CC(C)(C)c1nnc(N/N=C/c2ccccc2O)n(N)c1=O,-12.2,-5.9,3.7,4.0,-3.0,51.9*
COc1ccccc1NS(=O)(=O)c1cccc(C(=O)N/N=C(\C)c2ccc(-n3ccnc3)cc2)c1,-5.5,-6.5,-90.7,-11.3,4.7,30.5*
CCOC(=O)C1CCCN(CCC(=O)Nc2ccccc2C)C1 (stereo not drawn),9.7,22.6*,-16.1,13.3,-0.1,1.1
O=C(Nc1ccc(F)cc1)OCc1cn(Cc2ccccc2)nn1,.,.,.,-2.0,.,.
COc1cccc(NC(=S)N(Cc2cccc(Br)c2)CC2CCC(C(=O)O)CC2)c1 (stereo not drawn),18.9,30.5*,4.9,-6.3,0.1,9.0
Cc1ccc(C)c(N2CCN(C(=O)c3cc4ccccn4n3)CC2)c1,-1.2,21.0*,2.1,.,-3.8,5.1
Fc1ccccc1NC(=S)Nc1cccc2cnccc12,10.9,44.0*,15.1,2.7,-2.9,9.2
CCc1c(C#N)c(SCc2c(C)noc2C)nc2c1C(=O)CC(C)(C)C2,-8.3,-2.1,2.7,-6.0,6.8,-7.6
Cc1sc(/N=C/c2ccccc2O)c(C#N)c1C,.,.,-17.2,.,.,36.5*
O=C(Nc1ccn(C2CCC(CO)O2)c(=O)n1)c1ccccc1 (stereo not drawn),.,10.1,.,11.4,0.1,.
COc1ccc(NC(=O)C2CCN(C(=O)Nc3ccccc3)CC2)cc1S(=O)(=O)N(C)C,2.0,23.3*,.,4.0,-3.9,.
CC(=O)c1ccc2c3c(ccc([N+](=O)[O-])c13)CC2,.,0.2,.,7.9,-8.0,.
Cc1cc(C)n2c(SCC(=O)Nc3cccc(S(N)(=O)=O)c3)nnc2n1,8.3,24.2*,.,-3.3,3.1,.
CCOc1cc(-c2ccc(N)c(OCC)c2)ccc1N,11.5,43.3*,-14.3,-0.1,-0.6,-7.5
CC1(Oc2ccc3ccccc3c2)CCN(Cc2ccc(OC(F)(F)F)cc2)C1 (stereo not drawn),.,3.9,.,-3.0,2.8,.
SMILES,Arrestin-AP2 inh,CendR NRP1 mod,Lipid droplet,HGIII-sPLA2 inh,m5-HT2A agonist,PfM18AAP inh
Cc1ccc(/C=N/NC(=O)CSc2nc3ccccc3c(=O)n2-c2ccccc2C)s1,7.0,-1.9,-0.5,-5.0,3.0,4.2
COCC(=O)n1nc(NCc2ccc(OC)cc2)nc1NCc1ccc(OC)cc1,8.3,-6.5,-14.0,-0.6,-6.6,28.1*
Cc1cc(NC(=O)CSc2nnc(-c3ccncc3)n2Cc2ccccc2)n(-c2ccccc2)n1,-6.3,13.4,21.9,5.8,0.3,-6.8
Cc1ccccc1N1CCN(C2CCCN(C(=O)CCN3CCCCO3)C2)CC1 (stereo not drawn),9.6,25.8*,-1.2,2.4,2.1,5.3
COC(=O)C1CCN(c2ccc([N+](=O)[O-])cc2)CC1,7.4,2.8,2.3,0.3,7.6,3.5
Oc1ccc2ccccc2c1CN1CCCCC1,-4.7,25.6*,.,-31.1,1.1,.
CCOc1ccc(C(=O)Nn2cnnc2)cc1OCC,-3.8,-5.2,-1.2,10.2,4.0,29.0*
CC1Cc2ccccc2N1C(=O)CSc1nnc2c(n1)[nH]c1ccc(F)cc12 (stereo not drawn),4.1,22.3*,0.6,-1.6,0.5,0.3
CCn1c(Cc2cccs2)nnc1SCC(=O)Nc1ccccc1-c1ccccc1,.,.,.,-5.7,.,.
COc1ccc(C(=O)Nc2ccc(S(=O)(=O)NC(C)=O)cc2)cc1[N+](=O)[O-],-11.1,-0.3,12.1,-4.3,-4.7,18.6
COc1ccc(C(=O)O/N=C(\N)c2ccccc2)c(OC)c1,0.8,17.8*,-3.1,-1.4,-0.7,-1.4
COc1cccc(/C=N/NC(=O)c2cc(C34CC5CC(CC(C5)C3)C4)[nH]n2)c1,-0.1,-1.5,-21.4,1.5,-4.0,-1.2
COC(=O)c1ccc(N/C=C\C(=O)c2ccc3c(c2)OCO3)cc1,13.8,21.7*,-4.0,-6.3,4.3,-4.4
Clc1ccc(-c2nc3ccc(Cl)cn3c2Cc2ccsc2)cc1,.,-18.4,.,-20.2,-1.0,.
CCc1nc2c(OCc3ccccc3)cccn2c1N(Cc1ccccc1)C(C)=O,.,0.9,.,1.5,-3.1,.
Cc1scc(-c2n[nH]c(=S)n2Cc2ccccc2)c1C,14.9,12.0,-4.0,18.3,0.3,32.5*
CCNc1c([N+](=O)[O-])ncn1C,-9.1,31.5*,8.6,9.9,-1.1,-0.1
C=CCN(CC=C)CCOc1ccccc1F,-1.4,4.5,2.6,11.8,1.9,-0.7
O/N=C/c1ccc2cccc(OCc3ccccc3)c2n1,15.5,-2.0,-3.4,-10.2,-1.5,10.4
